# RAD52 inh: blocks human RAD52 DNA annealing; inhibition, % at 18.7 µM; actives 0.46% (n = 360,000); P43351; recombinant RAD52 DNA annealing, FRET fluorescence;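 active = every replicate showing at least 50% inhibition; inconclusive = mean inhibition at least 50% but not in every replicate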
# CAL PDZ FP-1: inhibitors of human CAL PDZ peptide binding. Q9HD26. purified CAL PDZ, TMR-peptide fluorescence polarization, 1 h. inhibition, % at 20 µM. actives 0.02% (n = 330,000). AID 504414;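 active = highest replicate inhibition of at least 40%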
#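 System: tagged CAL PDZ domain. Schedule: 1 h room-temperature incubation prior to read. Signal: fluorescence polarization (mP). Measure: percent inhibition from loss of millipolarization.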
# RAD54 inh: inhibitors of human RAD54 branch migration; inhibition, % at 10.4 µM; RAD54 Holliday junction branch migration, FAM/BHQ fluorescence; AID 602329; actives 0.14% (n = 360,000);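 active = mean normalized replicate activity at least 40 and at least half of replicates scoring 40 or more; inconclusive = only one of the two criteria met; inactive = mean below 40 and under half of replicates reaching 40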;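 note: inhibitors cause a drop in the FAM fluorescence signal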
# PDI inh: inhibitors of human protein disulfide isomerase; P07237; PDI insulin aggregation turbidity, A650, 90 min; inhibition, % at 10 µM; actives 0.052% (n = 350,000); AID 588391;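 active = mean inhibition across replicates of 30% or more, whatever share of single replicates reach that level; inconclusive = mean inhibition below 30% while every single replicate reaches 30%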
# Target sequence (P07237 whole entry, looked up): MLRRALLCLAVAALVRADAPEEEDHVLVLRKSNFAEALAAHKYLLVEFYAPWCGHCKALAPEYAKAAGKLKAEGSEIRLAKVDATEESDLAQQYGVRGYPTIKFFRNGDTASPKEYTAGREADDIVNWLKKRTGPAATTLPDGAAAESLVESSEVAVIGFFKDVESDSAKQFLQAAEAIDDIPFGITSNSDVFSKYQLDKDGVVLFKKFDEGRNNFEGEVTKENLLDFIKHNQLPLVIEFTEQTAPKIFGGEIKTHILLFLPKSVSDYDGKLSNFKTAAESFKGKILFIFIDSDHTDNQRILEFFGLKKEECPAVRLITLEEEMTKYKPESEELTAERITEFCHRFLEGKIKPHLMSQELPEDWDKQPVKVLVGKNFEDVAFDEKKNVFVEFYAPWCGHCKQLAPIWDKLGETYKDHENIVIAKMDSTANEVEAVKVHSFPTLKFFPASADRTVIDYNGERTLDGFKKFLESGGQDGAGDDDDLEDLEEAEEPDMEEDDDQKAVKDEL
# CAL PDZ FP-2: blocks peptide binding to the human CAL PDZ domain; purified CAL PDZ, TMR-peptide fluorescence polarization, 1 h; inhibition, % at 24.9 µM; actives 0.92% (n = 300,000);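 active = mean inhibition of at least 30% with at least half of replicates also reaching 30%; inconclusive = no clear call, values can overlap the other calls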
# ERp5 block: ERp5 (human) disulfide isomerase inhibition | actives 0.05% (n = 350,000) | inhibition, % at 9.99 µM | ERp5 insulin aggregation, absorbance 650 nm, 90 min;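 active = mean replicate inhibition above about 25%, with every replicate also reaching it, limit read from the data, passing the limit was not always enough; inconclusive = only one of those two criteria met; inactive = neither criterion met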
# A number is an active result; – = inactive; ? = inconclusive; · = not tested or not shown; ! = not confirmed by another sample. A selection: hits, their analogues and other compounds. The true share with any hit is near 1%.
SMILES,RAD52 inh,CAL PDZ FP-1,RAD54 inh,PDI inh,CAL PDZ FP-2,ERp5 block
CN(C)C(=O)c1cccc(-c2ccccc2[C@H]2[C@H](C#N)N(C(=O)C3CCC3)[C@H]2CO)c1,62,·,·,·,·,–
Cc1sc2nc(CN3CCN(c4ccc(O)cc4)CC3)[nH]c(=O)c2c1C,–,–,·,–,45,–
NC(=O)c1cc(S(=O)(=O)N2CCCC2)ccc1OCCOc1ccccc1F,–,–,·,–,44,–
CO[C@H]1CN(C)C(=O)c2cc(NC(=O)Nc3cc(Cl)cc(Cl)c3)ccc2OC[C@@H](C)NC[C@@H]1C,59.0,·,·,·,·,–
Cc1ccc(NC(=O)CN(C)C(=O)c2ccc3[nH]c4c(c3c2)CC(C)CC4)cc1 (centres undefined),–,–,–,–,74,–
Nc1ccc2c(O)cc(S(=O)(=O)O)cc2c1,–,–,73,–,–,–
CCOc1cc(N(CC)CC)ccc1/C=C(/C#N)c1nc2ccccc2[nH]1,·,–,–,–,43,·
COc1ccc(NC(=O)CC#N)cc1OC,·,·,–,–,30,·
O=C(NCCc1ccc(Cl)cc1)c1ccc(CNc2c(N3CCOCC3)c(=O)c2=O)cc1,–,–,–,–,–,–
COc1ccccc1OC(C)C(=O)N1CCc2ccccc21 (centres undefined),–,–,–,–,–,–
C[C@@H]1CN([C@@H](C)CO)C(=O)c2cc(NC(=O)C3CC3)ccc2O[C@H]1CN(C)Cc1ccc(Cl)c(Cl)c1,–,·,–,·,·,–
COc1ccc(C2(C)NC(=O)N(CC(=O)c3cc(C)n(C4CC4)c3C)C2=O)cc1OC (centres undefined),–,–,–,–,54,–
COc1ccc(/C=N/NC(=O)c2cccnc2)cc1O,–,–,–,–,37,–
CC(C)CC#Cc1ccc2c(c1)O[C@@H](CN(C)Cc1ccccn1)[C@H](C)CN([C@@H](C)CO)S2(=O)=O,–,·,–,·,·,–
CCCN1[C@H](C(=O)N[C@@H](C)c2ccccc2)[C@@H](CO)[C@@H]2Cn3c(cccc3=O)[C@@H]21,–,·,·,·,·,–
Cn1cnc(S(=O)(=O)N[C@H]2C=C[C@H](CC(=O)Nc3ccccc3)O[C@H]2CO)c1,–,·,–,·,·,–
CC(=O)Nc1ccc(S(=O)(=O)NCCc2c[nH]c3ccc(C)cc23)cc1,–,–,–,–,31,–
CCCCCCCCOC(=O)c1c(CSC(=N)N)n(C)c2cc(Br)c(OC(C)=O)cc12,83,·,–,–,·,–
COc1ccccc1CC(=O)Nc1cccc(C)n1,–,–,–,–,57.6,–
COc1ccc(NC(=O)n2ncc3c(C)cccc32)cc1,–,·,–,–,62,–
COC(=O)C[C@@H]1C[C@@H]2c3cc(NC(=O)Cc4ccncc4)ccc3O[C@@H]2[C@H](CO)O1,–,·,–,·,·,35.9
c1ccc(-c2c(-c3ccccc3)n(Cc3ccco3)c3ncnc(NCCCn4ccnc4)c23)cc1,·,–,–,–,–,·
COc1ccc2c3c(n(C)c2c1)[C@@H](CO)N(C(C)=O)CC31CCN(S(=O)(=O)c2ccccc2)CC1,–,·,·,·,·,–
COc1ccc2c3c([nH]c2c1)[C@H](CO)N(C(=O)NC(C)C)CC31CCN(C(=O)c2cccnc2)CC1,–,·,·,·,·,–
CCCCNC(=O)CN1C(=O)c2cccc(N)c2C1=O,–,–,·,–,65.8,–
SMILES,RAD52 inh,CAL PDZ FP-1,RAD54 inh,PDI inh,CAL PDZ FP-2,ERp5 block
COc1cc2c(cc1OC)-c1cc3ccc4c(c3c[n+]1CC2)OCO4,–,–,–,–,–,–
CN1CCN(CCCNC(=O)CN2C(=O)COc3ccccc32)CC1,–,–,·,–,·,–
Cc1nn(Cc2ccccc2)c(Cl)c1C(=O)NCc1ccco1,–,–,–,–,59.2,–
Cc1cc(C)n(-c2nc(NCCCN(C)C)c3c4c(sc3n2)CCCC4)n1,53,·,–,–,·,–
Cc1ccc(S(=O)(=O)Nc2ccc3c(c2)CC(=O)N([C@@H](C)CO)C[C@H](C)[C@@H](CN(C)S(=O)(=O)c2ccc(F)cc2)O3)cc1,·,·,–,·,·,·
Oc1ccc(/C=C/c2ccc3ccccc3n2)cc1,–,–,–,–,69,–
O=C(NCc1ccccc1)c1ccc2ccccc2n1,–,–,·,–,·,–
Cc1cccc(C)c1NC(=S)NC(C)(C)CO,–,–,·,–,79,–
COc1ccc(N(CC(=O)NCCSc2ccc(C)cc2)S(=O)(=O)c2ccccc2)c(OC)c1,–,–,–,–,40,–
CCCOc1ccc(C(=O)O)cc1,–,–,–,–,77,–
N#Cc1cccc(-c2ccc(C3[C@@H]4CN(Cc5ccccc5F)C[C@H]3N4)cc2)c1 (some centres undefined),83!,·,·,·,·,–
COc1ccc(C(=O)Nc2cc(OC)c(Cl)cc2OC)cc1,–,–,·,–,37.2,?
O=C(C[C@@H]1CC[C@@H]2[C@H](COC[C@H](O)CN2C(=O)C2CCOCC2)O1)NCc1ccncc1,–,·,–,·,·,–
N#Cc1ccc(CSCC(=O)NN=C2CCCC2)cc1,–,–,–,–,–,–
Cc1cc(C(=O)CN(Cc2ccc(F)cc2)S(=O)(=O)c2ccc3c(c2)OCCO3)c(C)n1C,·,–,–,–,–,·
CC(C)c1nnc(NC(=O)CCCC(=O)O)s1,·,–,–,–,–,·
CCNc1ccc2noc3c2c1C(=O)c1ccccc1-3,·,44,·,–,–,·
CN1CCCCN2[C@H](CO)[C@@H](c3ccc(C#Cc4ccccc4F)cc3)[C@@H]2C1,69,·,–,·,·,–
NC(=O)Cn1cc(/C=N\NS(=O)(=O)c2ccc(F)cc2)c2ccccc21,–,–,–,–,35,–
C[C@H](CO)N1C[C@H](C)[C@H](CN(C)CC2CC2)OCCCC[C@H](C)Oc2ccc(NC(=O)Nc3ccc4c(c3)OCO4)cc2C1=O,55.1,·,–,·,·,–
O=C(C[C@H]1C[C@@H]2c3cc(NC(=O)Nc4ccc(C(F)(F)F)cc4)ccc3O[C@@H]2[C@H](CO)O1)NCc1cc(F)ccc1F,–,·,–,·,·,–
CCCN(CCC)C(=O)C1CCCN1S(=O)(=O)c1cccc2nsnc12 (centres undefined),–,–,–,–,–,–
C=CCN1CCCc2c(-c3ccc(OCCO)cc3)noc2-c2cc(OC)c(OC)cc2CC1,–,·,–,·,·,–
COc1ccc(-c2coc3c(C(=O)NCCN(C)C)cccc23)c(C)c1,–,·,–,–,·,–
Cc1ccccc1NC(=O)Cn1nc(C(=O)O)c2ccccc2c1=O,–,–,–,–,–,–
C[C@H]1CN([C@@H](C)CO)C(=O)c2cc(NS(C)(=O)=O)ccc2O[C@@H]1CN(C)S(=O)(=O)c1cccs1,–,·,–,·,·,–
Nc1cccc(C(=O)OCC(=O)Nc2cccc3c2C(=O)c2ccccc2C3=O)c1,·,–,·,–,–,·
